Results from ChEMBL document CHEMBL2390844, “Evaluation of bioactivities of chlorokojic acid derivatives against dermatophytes couplet with cytotoxicity” (Bioorg Med Chem Lett, 2013).
Converted amounts (≈) assume the structure as drawn.

Key:
[1] = tested on: Nannizzia gypsea; assay: Antidermatophytic activity against Microsporum gypseum NCPF 580 after 7 days by broth microdilution method; assay type: functional; settings: NCPF 580, 168 h
Procedure, shortened: (§1)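 Broth microdilution per CLSI in RPMI 1640 with L-glutamine, no bicarbonate, buffered to pH 7.0 with 0.165 M MOPS, filter-sterilized. Test dilution series 128-0.0625 μg mL⁻¹; sterility and growth (inoculum) controls on each plate. Wells inoculated, incubated 28°C for 7 days, read visually with an inverted mirror; MIC recorded. Triplicate.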

[2] = Cytotoxicity against human HeLa cells; assay type: cell-based; settings: read-out: MNCC
Procedure, shortened: (§2)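 Maximum non-toxic concentration (MNTC) determined in HeLa and MRC-5 cells by a previously described method, based on cellular morphological alteration.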

[3] = tested on: Epidermophyton floccosum; assay: Antidermatophytic activity against Epidermophyton floccosum isolate after 7 days by broth microdilution method; assay type: functional; settings: 168 h; procedure, shortened: as §1
[4] = tested on: Nannizzia gypsea; assay: Antidermatophytic activity against Microsporum gypseum isolate after 7 days by broth microdilution method; assay type: functional; settings: 168 h; procedure, shortened: as §1
[5] = Antidermatophytic activity against Trichophyton mentagrophytes var. erinacei isolate after 7 days by broth microdilution method; assay type: functional; settings: Arthroderma benhamiae; procedure, shortened: as §1
[6] = Cytotoxicity against human MRC5 cells; assay type: cell-based; settings: read-out: MNCC; procedure, shortened: as §2
[7] = Antidermatophytic activity against Trichophyton mentagrophytes var. erinacei NCPF 375 after 7 days by broth microdilution method; assay type: functional; settings: Arthroderma benhamiae; procedure, shortened: as §1
[8] = tested on: Epidermophyton floccosum; assay: Antidermatophytic activity against Epidermophyton floccosum RSKK 3027 after 7 days by broth microdilution method; assay type: functional; settings: RSKK 3027, 168 h; procedure, shortened: as §1

Row | Compound | MIC [1] [µg/mL] | MNTC [2] [µg/mL] | MIC [3] [µg/mL] | MIC [4] [µg/mL] | MIC [5] [µg/mL] | MNTC [6] [µg/mL] | MIC [7] [µg/mL] | MIC [8] [µg/mL]
1 | O=c1cc(CCl)oc(CN2CC=C(c3ccc(F)cc3)CC2)c1O | 16 (≈ 45.7 µM) | ≥ 256 | 16 (≈ 45.7 µM) | 16 (≈ 45.7 µM) | 16 (≈ 45.7 µM) | ≥ 256 | 16 (≈ 45.7 µM) | 16 (≈ 45.7 µM)
2 | O=c1cc(CCl)oc(CN2CCN(c3ccc([N+](=O)[O-])cc3)CC2)c1O | 16 (≈ 42.1 µM) | ≥ 512 | 32 (≈ 84.3 µM) | 32 (≈ 84.3 µM) | 32 (≈ 84.3 µM) | ≥ 512 | 16 (≈ 42.1 µM) | 16 (≈ 42.1 µM)
3 | O=c1cc(CCl)oc(CN2CC=C(c3ccccc3)CC2)c1O | 8 (≈ 24.1 µM) | ≥ 256 | 16 (≈ 48.2 µM) | 16 (≈ 48.2 µM) | 16 (≈ 48.2 µM) | ≥ 256 | 8 (≈ 24.1 µM) | 8 (≈ 24.1 µM)
4 | Cc1ccccc1CN1CCN(Cc2oc(CCl)cc(=O)c2O)CC1 | 16 (≈ 44.1 µM) | ≥ 512 | 32 (≈ 88.2 µM) | 32 (≈ 88.2 µM) | 32 (≈ 88.2 µM) | ≥ 512 | 16 (≈ 44.1 µM) | 16 (≈ 44.1 µM)
5 | O=c1cc(CCl)oc(CN2CCN(Cc3cccc(C(F)(F)F)c3)CC2)c1O | 4 (≈ 9.6 µM) | ≥ 512 | 8 (≈ 19.2 µM) | 8 (≈ 19.2 µM) | 8 (≈ 19.2 µM) | ≥ 512 | 4 (≈ 9.6 µM) | 4 (≈ 9.6 µM)
6 | O=c1cc(CCl)oc(CN2CCN(CC3CCCCC3)CC2)c1O | 4 (≈ 11.3 µM) | ≥ 256 | 8 (≈ 22.5 µM) | 8 (≈ 22.5 µM) | 8 (≈ 22.5 µM) | ≥ 512 | 4 (≈ 11.3 µM) | 4 (≈ 11.3 µM)
7 | CC(=O)c1ccc(N2CCN(Cc3oc(CCl)cc(=O)c3O)CC2)cc1 | 16 (≈ 42.5 µM) | ≥ 512 | 16 (≈ 42.5 µM) | 16 (≈ 42.5 µM) | 16 (≈ 42.5 µM) | ≥ 512 | 16 (≈ 42.5 µM) | 16 (≈ 42.5 µM)
8 | Cc1ccc(N2CCN(Cc3oc(CCl)cc(=O)c3O)CC2)cc1 | 4 (≈ 11.5 µM) | ≥ 64 | 8 (≈ 22.9 µM) | 8 (≈ 22.9 µM) | 8 (≈ 22.9 µM) | ≥ 64 | 4 (≈ 11.5 µM) | 4 (≈ 11.5 µM)
9 | O=c1cc(CCl)oc(CN2CCN(Cc3ccccc3)CC2)c1O | 16 (≈ 45.9 µM) | ≥ 512 | 32 (≈ 91.7 µM) | 32 (≈ 91.7 µM) | 32 (≈ 91.7 µM) | ≥ 512 | 16 (≈ 45.9 µM) | 16 (≈ 45.9 µM)
10 | O=c1cc(CCl)oc(CN2CCN(Cc3ccc(C(F)(F)F)cc3)CC2)c1O | 4 (≈ 9.6 µM) | ≥ 512 | 8 (≈ 19.2 µM) | 8 (≈ 19.2 µM) | 8 (≈ 19.2 µM) | ≥ 512 | 4 (≈ 9.6 µM) | 4 (≈ 9.6 µM)
11 | O=c1cc(CCl)oc(CN2CCN(Cc3c(Cl)cccc3Cl)CC2)c1O | 4 (≈ 9.58 µM) | ≥ 256 | 8 (≈ 19.2 µM) | 8 (≈ 19.2 µM) | 8 (≈ 19.2 µM) | ≥ 512 | 4 (≈ 9.58 µM) | 4 (≈ 9.58 µM)
12 | O=c1cc(CCl)oc(CN2CCN(C3CCCCC3)CC2)c1O | 16 (≈ 46.9 µM) | ≥ 512 | 32 (≈ 93.9 µM) | 32 (≈ 93.9 µM) | 16 (≈ 46.9 µM) | ≥ 512 | 16 (≈ 46.9 µM) | 16 (≈ 46.9 µM)
13 | O=c1cc(CCl)oc(CN2CC=C(c3ccc(Cl)cc3)CC2)c1O | 8 (≈ 21.8 µM) | ≥ 256 | 8 (≈ 21.8 µM) | 8 (≈ 21.8 µM) | 8 (≈ 21.8 µM) | ≥ 256 | 8 (≈ 21.8 µM) | 8 (≈ 21.8 µM)
14 | Cc1cccc(N2CCN(Cc3oc(CCl)cc(=O)c3O)CC2)c1C | 8 (≈ 22 µM) | ≥ 256 | 16 (≈ 44.1 µM) | 16 (≈ 44.1 µM) | 8 (≈ 22 µM) | ≥ 256 | 4 (≈ 11 µM) | 8 (≈ 22 µM)
15 | N#CC1(c2ccccc2)CCN(Cc2oc(CCl)cc(=O)c2O)CC1 | 16 (≈ 44.6 µM) | ≥ 256 | 32 (≈ 89.2 µM) | 32 (≈ 89.2 µM) | 32 (≈ 89.2 µM) | ≥ 256 | 16 (≈ 44.6 µM) | 16 (≈ 44.6 µM)
16 | O=c1cc(CCl)oc(CN2CCN(c3ccc(C(F)(F)F)cc3)CC2)c1O | 32 (≈ 79.4 µM) |  | 64 (≈ 159 µM) | 64 (≈ 159 µM) | 64 (≈ 159 µM) | ≥ 128 | 32 (≈ 79.4 µM) | 32 (≈ 79.4 µM)
17 | O=c1cc(CCl)occ1O | 2 (≈ 12.5 µM) | ≥ 256 | 16 (≈ 99.7 µM) | 4 (≈ 24.9 µM) | 8 (≈ 49.8 µM) | ≥ 256 | 4 (≈ 24.9 µM) | 8 (≈ 49.8 µM)
18 | O=c1cc(CCl)oc(CN2CCN(Cc3ccc(Cl)cc3)CC2)c1O | 4 (≈ 10.4 µM) | ≥ 128 | 8 (≈ 20.9 µM) | 8 (≈ 20.9 µM) | 8 (≈ 20.9 µM) | ≥ 128 | 4 (≈ 10.4 µM) | 4 (≈ 10.4 µM)
19 | CCC(C)n1ncn(-c2ccc(N3CCN(c4ccc(OCC5COC(Cn6cncn6)(c6ccc(Cl)cc6Cl)O5)cc4)CC3)cc2)c1=O (stereo not drawn) [ITRACONAZOLE] | 0.125 (≈ 0.177 µM) |  | 0.25 (≈ 0.354 µM) | 0.25 (≈ 0.354 µM) | 0.5 (≈ 0.709 µM) |  | 0.25 (≈ 0.354 µM) | 0.125 (≈ 0.177 µM)
20 | O=c1cc(CCl)oc(CN2CCN(Cc3cc(F)ccc3F)CC2)c1O | 4 (≈ 10.4 µM) | ≥ 256 | 8 (≈ 20.8 µM) | 8 (≈ 20.8 µM) | 8 (≈ 20.8 µM) | ≥ 256 | 4 (≈ 10.4 µM) | 4 (≈ 10.4 µM)
21 | O=c1cc(CCl)oc(CN2CCN(c3ccccc3F)CC2)c1O | 8 (≈ 22.7 µM) |  | 32 (≈ 90.7 µM) | 16 (≈ 45.4 µM) | 16 (≈ 45.4 µM) | ≥ 128 | 8 (≈ 22.7 µM) | 16 (≈ 45.4 µM)
22 | CN(C/C=C/C#CC(C)(C)C)Cc1cccc2ccccc12 [TERBINAFINE] | 0.25 (≈ 0.858 µM) |  | 0.5 (≈ 1.72 µM) | 0.5 (≈ 1.72 µM) | 0.25 (≈ 0.858 µM) |  | 0.125 (≈ 0.429 µM) | 0.25 (≈ 0.858 µM)
23 | COC1=CC(=O)C[C@@H](C)[C@]12Oc1c(Cl)c(OC)cc(OC)c1C2=O [GRISEOFULVIN] | 0.5 (≈ 1.42 µM) |  | 1 (≈ 2.83 µM) | 1 (≈ 2.83 µM) | 1 (≈ 2.83 µM) |  | 0.5 (≈ 1.42 µM) | 0.5 (≈ 1.42 µM)
24 | Cc1cccc(CN2CCN(Cc3oc(CCl)cc(=O)c3O)CC2)c1 | 16 (≈ 44.1 µM) | ≥ 512 | 32 (≈ 88.2 µM) | 32 (≈ 88.2 µM) | 16 (≈ 44.1 µM) | ≥ 512 | 16 (≈ 44.1 µM) | 16 (≈ 44.1 µM)
25 | O=C(C1CCCCC1)N1CCN(Cc2oc(CCl)cc(=O)c2O)CC1 | 16 (≈ 43.4 µM) | ≥ 128 | 32 (≈ 86.8 µM) | 32 (≈ 86.8 µM) | 16 (≈ 43.4 µM) | ≥ 128 | 8 (≈ 21.7 µM) | 16 (≈ 43.4 µM)
26 | O=C(OCc1ccccc1)N1CCN(Cc2oc(CCl)cc(=O)c2O)CC1 | 4 (≈ 10.2 µM) | ≥ 256 | 8 (≈ 20.4 µM) | 8 (≈ 20.4 µM) | 8 (≈ 20.4 µM) | ≥ 128 | 4 (≈ 10.2 µM) | 4 (≈ 10.2 µM)
27 | O=c1cc(CCl)oc(CN2CCN(c3ccc(F)cc3)CC2)c1O | 8 (≈ 22.7 µM) |  | 16 (≈ 45.4 µM) | 16 (≈ 45.4 µM) | 8 (≈ 22.7 µM) | ≥ 128 | 8 (≈ 22.7 µM) | 8 (≈ 22.7 µM)
28 | Cc1ccccc1N1CCN(Cc2oc(CCl)cc(=O)c2O)CC1 | 16 (≈ 45.9 µM) | ≥ 128 | 32 (≈ 91.7 µM) | 32 (≈ 91.7 µM) | 16 (≈ 45.9 µM) | ≥ 128 | 8 (≈ 22.9 µM) | 16 (≈ 45.9 µM)
29 | O=c1cc(CCl)oc(CN2CCN(c3ccccc3)CC2)c1O | 8 (≈ 23.9 µM) | ≥ 256 | 8 (≈ 23.9 µM) | 8 (≈ 23.9 µM) | 16 (≈ 47.8 µM) | ≥ 256 | 8 (≈ 23.9 µM) | 4 (≈ 11.9 µM)
